Results from ChEMBL document CHEMBL1130386, “Structure-activity relationship of newly synthesized quinoline derivatives for reversal of multidrug resistance in cancer” (1997).

Test system: K562
Experiment: MDR-reversing activity in K562/ADM cells at 1 uM concentration of [3H]-VCR (vincristine), activity expressed relative to verapamil.
Type: functional, Homo sapiens
Outline: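 K562/ADM cells at 1.5 × 10^6/mL in growth medium with 10 mM HEPES were incubated at 37 °C with 30 nM [3H]VCR (5.6 Ci/mmol), with or without modulator (1 µM) or verapamil. At intervals, aliquots were spun through a 4:1 silicone oil/liquid paraffin layer. Pellets were lysed overnight in 0.5 N KOH and counted by liquid scintillation. Intracellular VCR was scaled to verapamil.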

| Structure (SMILES) | Activity [%] |
| --- | --- |
| OC(CNCCC(c1ccccc1)c1ccccc1)COc1cccc2ncccc12 (stereo unspecified) | 343 |
| OC(COc1ccccc1)CN1CCN(C(c2ccccc2)c2ccccc2)CC1 (stereo unspecified) | 56 |
| OC(COc1cccc2ncccc12)CN1CCN(C(c2ccccc2)c2ccc(Cl)cc2)CC1 (stereo unspecified) | 243 |
| OC(COc1cccc2ncccc12)CN1CCN(C2c3ccccc3COc3ccccc32)CC1 (stereo unspecified) | 414 |
| CN1CCN(CC(O)COc2cccc3ncccc23)CC1 (stereo unspecified) | 47 |
| OC(COc1cccc2ncccc12)CN1CCC(=C(c2ccccc2)c2ccccc2)CC1 (stereo unspecified) | 309 |
| OC(COc1cccc2ncccc12)CN1CCN(C(c2ccccc2)c2ccccc2)CC1 (stereo unspecified) | 358 |
| OC(COc1cccc2ncccc12)CN1CCNCC1 (stereo unspecified) | 65 |
| OC(COc1cccc2ncccc12)CN1CCC(=C2c3ccccc3CCc3ccccc32)CC1 (stereo unspecified) | 374 |
| O=C(C1c2ccccc2Oc2ccccc21)N1CCN(CC(O)COc2cccc3ncccc23)CC1 (stereo unspecified) | 279 |
| OC(COc1cccc2ncccc12)CN1CCC(=C(c2ccc(F)cc2)c2ccc(F)cc2)CC1 (stereo unspecified) | 246 |
| OC(COc1cccc2ncccc12)CN1CCN(CC(c2ccccc2)c2ccccc2)CC1 (stereo unspecified) | 327 |
| O=C(C1c2ccccc2-c2ccccc21)N1CCN(CC(O)COc2cccc3ncccc23)CC1 (stereo unspecified) | 213 |
| OC(COc1cccc2ncccc12)CN1CCN(C(c2ccc(F)cc2)c2ccc(F)cc2)CC1 (stereo unspecified) | 265 |
| OC(COc1cccc2ncccc12)CN1CCN(C2c3ccccc3CCc3ccccc32)CC1 (stereo unspecified) | 371 |
| O=C(C(c1ccccc1)c1ccccc1)N1CCN(CC(O)COc2cccc3ncccc23)CC1 (stereo unspecified) [DOFEQUIDAR] | 381 |
| OC(COc1cccc2ccccc12)CN1CCN(C(c2ccccc2)c2ccccc2)CC1 (stereo unspecified) | 32 |
| OC(COc1cccc2ncccc12)CN1CCN(Cc2ccccc2)CC1 (stereo unspecified) | 123 |
| CCCCCCCCCCCCCCCCCCN1CCN(CC(O)COc2cccc3ncccc23)CC1 (stereo unspecified) | 55 |
| O=C1C(=O)N(C2c3ccccc3CCc3ccccc32)CCN1CC(O)COc1cccc2ncccc12 (stereo unspecified) | 81 |
| OC(CNCC(c1ccccc1)c1ccccc1)COc1cccc2ncccc12 (stereo unspecified) | 117 |
| OC(COc1cccc2ncccc12)CN1CCN(C(c2ccccc2)c2cccs2)CC1 (stereo unspecified) | 428 |
| OC(COc1cccc2ncccc12)CN1CCN(C2c3ccccc3-c3ccccc32)CC1 (stereo unspecified) | 229 |
| OC(COc1cccc2ncccc12)CN1CCN(C2c3ccccc3CCc3cccnc32)CC1 (stereo unspecified) | 316 |
| O=C(C(c1ccc(F)cc1)c1ccc(F)cc1)N1CCN(CC(O)COc2cccc3ncccc23)CC1 (stereo unspecified) | 263 |
| COc1ccc(C(c2ccc(OC)cc2)N2CCN(CC(O)COc3cccc4ncccc34)CC2)cc1 (stereo unspecified) | 260 |
